What was measured:
[1] = target: T1, Tyrosine-protein phosphatase non-receptor type 1 (Homo sapiens, UniProt P18031); assay: In vitro inhibitory activity against human recombinant protein tyrosine phosphatase 1b (PTP1B)
T1 sequence (P18031 whole entry): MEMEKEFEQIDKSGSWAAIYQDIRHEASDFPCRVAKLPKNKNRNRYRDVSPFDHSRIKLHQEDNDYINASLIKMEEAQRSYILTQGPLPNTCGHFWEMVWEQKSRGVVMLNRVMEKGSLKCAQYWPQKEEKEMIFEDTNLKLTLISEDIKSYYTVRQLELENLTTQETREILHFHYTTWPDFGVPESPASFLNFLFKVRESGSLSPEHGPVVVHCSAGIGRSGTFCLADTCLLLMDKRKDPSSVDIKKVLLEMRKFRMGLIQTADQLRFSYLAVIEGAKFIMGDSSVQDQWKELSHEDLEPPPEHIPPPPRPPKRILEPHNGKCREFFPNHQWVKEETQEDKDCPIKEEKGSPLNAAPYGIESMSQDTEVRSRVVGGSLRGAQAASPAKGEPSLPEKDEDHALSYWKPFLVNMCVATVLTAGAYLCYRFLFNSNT
How it was run: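 Recombinant human PTP1B, diluted in pH 7.4 Tris-HCl/EDTA/β-mercaptoethanol buffer, preincubated 10 min at 37 °C with compound in HEPES pH 7.4. Reaction ran 30 min at 37 °C. Released phosphate was read by malachite green-ammonium molybdate at 650 nm, in quadruplicate. IC50 came from four-parameter logistic regression.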

[2] = system: Mus musculus; assay: percentage decrease in plasma glucose in the ob/ob mouse model at 100 mg/kg/day administered per orally; type: functional; conditions: route oral
How it was run: (§1)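 Genetically obese C57 B1/6J ob/ob diabetic mice, four to six per group, dosed orally once daily for 4 days. Plasma glucose is expressed as percent change relative to the vehicle-treated group, with p < 0.05 versus vehicle. Changes that are not significant are generally less than -15%. Ciglitazone served as the reference standard.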

[3] = system: Mus musculus; assay: percentage decrease in plasma glucose in the ob/ob mouse model at 25 mg/Kg/day administered per orally; type: functional; how it was run: as §1

Compound	IC50 [1] [nM]	Decrease [2] [%]	Decrease [3] [%]
O=C(O)[C@@H](Cc1ccccc1)Oc1ccc(-c2ccc(-c3c(Cc4ccccc4)sc4ccccc34)cc2)cc1-c1ccc(Cl)cc1	52		
CCCCc1oc2ccccc2c1Cc1ccc2c(Br)c(OCn3cnnn3)ccc2c1	700		
O=C(O)C(Cc1ccccc1)Oc1ccc(-c2ccc(-c3c(Cc4ccccc4)oc4ccccc34)cc2)cc1 (stereo not drawn)		40	
COc1ccc(-c2cc(-c3ccc(-c4c(Cc5ccccc5)sc5ccccc45)cc3)cc(Br)c2OCC(=O)O)c(OC)c1	47		
O=C(O)[C@H](CCc1ccccc1)Oc1ccc(-c2ccc(-c3c(Cc4ccccc4)oc4ccccc34)cc2)cc1	220		
O=C(O)[C@@H](Cc1ccccc1)Oc1ccc(-c2ccc(-c3c(Cc4ccc(O)cc4O)sc4ccccc34)cc2)cc1	120		20
O=C(O)[C@@H](Cc1ccccc1)Oc1ccc(-c2ccc(-c3oc4ccccc4c3Cc3ccccc3)cc2)cc1	350		
O=C(O)c1ccc(COc2ccc(-c3ccc(-c4c(Cc5ccccc5)oc5ccccc45)cc3)cc2)cc1	360		
CCCCc1oc2ccccc2c1C(=O)c1ccc2c(Br)c(OCn3cnnn3)ccc2c1	1100	25	
CCCCc1oc2ccccc2c1Cc1ccc2c(I)c(O)ccc2c1	380		
O=C(O)c1ccccc1C(=O)Nc1cc(-c2ccc(-c3c(Cc4ccccc4)oc4ccccc34)cc2)ccc1O	160		
CCCCc1oc2ccccc2c1-c1ccc(-c2ccc(OC(Cc3ccccc3)C(=O)O)cc2)cc1 (stereo not drawn)		34	
CCCCc1oc2ccccc2c1C(=O)c1ccc2c(Br)c(OC(Cc3ccccc3)C(=O)O)ccc2c1 (stereo not drawn)	1200		
COc1ccc(-c2cc(-c3ccc(-c4c(Cc5ccccc5)sc5ccccc45)cc3)ccc2O[C@H](Cc2ccccc2)C(=O)O)cc1	53		
O=C(O)CNc1cc(-c2ccc(-c3c(Cc4ccccc4)oc4ccccc34)cc2)ccc1OCCc1ccccc1	82		
O=C(O)[C@H](CCN1C(=O)c2ccccc2C1=O)Oc1ccc(-c2ccc(-c3c(Cc4ccccc4)oc4ccccc34)cc2)cc1	340		
O=C(O)[C@H](Cc1ccccc1)Oc1ccc(-c2ccc(-c3c(Cc4ccccc4)oc4ncccc34)cc2)cc1	590		
O=C(O)[C@@H](Cc1ccccc1)Oc1ccc(-c2ccc(-c3c(Cc4ccccc4)sc4ccccc34)cc2)cc1		37	
O=C(O)c1ccc(S(=O)(=O)Oc2c(Br)cc(-c3ccc(-c4c(Cc5ccccc5)sc5ccccc45)cc3)cc2Br)cc1O		25	
O=C(O)COc1ccc(-c2ccc(-c3c(Cc4ccccc4)sc4ccccc34)cc2)cc1-c1ccccc1	100		

Compound	IC50 [1] [nM]	Decrease [2] [%]	Decrease [3] [%]
COc1ccc(-c2cc(-c3ccc(-c4c(Cc5ccccc5)sc5ccccc45)cc3)cc(-c3ccc(OC)cc3)c2OCC(=O)O)cc1			26
Cc1ccc2oc(Cc3ccccc3)c(-c3ccc(-c4ccc(O[C@H](Cc5ccccc5)C(=O)O)cc4)cc3)c2c1	410		
O=C(O)COc1ccc(-c2ccc(-c3c(Cc4ccccc4)oc4ccccc34)cc2)cc1C1CCCC1	170		
COc1cccc(-c2cc(-c3ccc(-c4c(Cc5ccccc5)sc5ccccc45)cc3)ccc2OCC(=O)O)c1OC	71		
O=C(O)[C@H](Cc1ccccc1)Oc1ccc(-c2ccc(-c3c(Cc4ccccc4)oc4ccc(F)cc34)cc2)cc1	130		
O=C(O)COc1c(Br)cc(-c2ccc(-c3c(Cc4ccccc4)sc4ccccc34)cc2)cc1Br	100		
CCCCc1oc2ccccc2c1Cc1ccc2c(I)c(OC(Cc3ccccc3)C(=O)O)ccc2c1 (stereo not drawn)	320		
O=C(O)[C@@H](Cc1ccccc1)Oc1ccc(-c2ccc(-c3c(Cc4ccc(F)cc4)sc4ccccc34)cc2)cc1	120		
Cc1oc(-c2ccc(C(F)(F)F)cc2)nc1-c1ccc(-c2ccc(OCn3cnnn3)cc2)cc1	900		
Cc1oc(-c2ccc(C(F)(F)F)cc2)nc1-c1ccc2c(Br)c(OCC(=O)O)ccc2c1	1300		
CC(=O)Oc1cc(S(=O)(=O)Oc2ccc(-c3ccc(-c4coc5ccccc45)cc3)cc2)ccc1C(=O)O	1160		
O=C(O)c1ccc(S(=O)(=O)Oc2ccc(-c3ccc(-c4c(Cc5ccccc5)oc5ccccc45)cc3)cc2)cc1O			18
CCOc1ccc(-c2cc(-c3ccc(-c4c(Cc5ccccc5)sc5ccccc45)cc3)ccc2OCC(=O)O)cc1	52		
Cc1oc(-c2ccc(C(F)(F)F)cc2)nc1-c1cccc(-c2ccc(OC(Cc3ccccc3)C(=O)O)cc2)c1 (stereo not drawn)	1600		
Oc1ccc(-c2ccc(-c3c(Cc4ccc(O)cc4O)sc4ccccc34)cc2)cc1	580		
COc1ccc(-c2cc(-c3ccc(-c4c(Cc5ccccc5)sc5ccccc45)cc3)cc(Br)c2OCC(=O)O)cc1			30
O=C(O)[C@@H](Cc1ccccc1)Oc1ccc(-c2ccc(-c3c(Cc4ccccc4)oc4ccccc34)cc2)cc1		35	
O=C(O)c1ccc(S(=O)(=O)Oc2ccc(-c3ccc(-c4c(Cc5ccccc5)oc5ccccc45)cc3)cc2C2CCCC2)cc1O	28		
Oc1c(I)cc(-c2ccc(-c3c(Cc4ccccc4)sc4ccccc34)cc2)cc1I	520		
O=C(O)c1ccccc1C(=O)NCCC(Oc1c(Br)cc(-c2ccc(-c3c(Cc4ccccc4)sc4ccccc34)cc2)cc1Br)C(=O)O (stereo not drawn)	180		

Compound	IC50 [1] [nM]	Decrease [2] [%]	Decrease [3] [%]
O=C(O)[C@H](Cc1ccccc1)Oc1ccc(-c2ccc(-c3c(Cc4ccccc4)oc4ccccc34)cc2)cc1C1CCCC1	55		
CCCCc1sc2ccccc2c1-c1ccc(-c2ccc(O)cc2)cc1	700		
O=C(c1ccccc1)c1oc2ccccc2c1-c1ccc(-c2ccc(O)cc2)cc1	740		
Cc1oc(-c2ccc(C(F)(F)F)cc2)nc1-c1ccc(-c2ccc(OC(Cc3ccccc3)C(=O)O)cc2)cc1 (stereo not drawn)			27
CCCCc1sc2ccccc2c1-c1ccc(-c2ccc(O[C@@H](C(=O)O)c3ccccc3)cc2)cc1	110	28	
Oc1ccc(-c2ccc(-c3c(Cc4ccccc4)oc4ccccc34)cc2)cc1	920		
CCCCc1oc2ccccc2c1Cc1ccc2cc(O)ccc2c1	1300		
O=C(O)CCCOc1ccc(-c2ccc(-c3c(Cc4ccccc4)sc4ccccc34)cc2)cc1Br	170		
CCCCc1sc2ccccc2c1-c1ccc(-c2ccc(O[C@H](Cc3ccccc3)C(=O)O)cc2)cc1	170	27	
O=C(O)C(CCN1C(=O)c2ccccc2C1=O)Oc1c(Br)cc(-c2ccc(-c3c(Cc4ccccc4)sc4ccccc34)cc2)cc1Br (stereo not drawn)	44		
COC(=O)C(CCNC(=O)c1ccccc1C(=O)O)Oc1c(Br)cc(-c2ccc(-c3c(Cc4ccccc4)sc4ccccc34)cc2)cc1Br (stereo not drawn)	54		
CC[C@H](Oc1c(Br)cc(-c2ccc(-c3c(Cc4ccccc4)oc4ccccc34)cc2)cc1Br)C(=O)O	130		
CCCCc1oc2ccccc2c1C(O)c1ccc2cc(O)ccc2c1 (stereo not drawn)	1100		
COc1ccc(Cc2sc3ccccc3c2-c2ccc(-c3ccc(O[C@H](Cc4ccccc4)C(=O)O)cc3)cc2)c(OC)c1			24
CCCCc1oc2ccccc2c1Cc1ccc(-c2ccc(OCn3cnnn3)cc2)cc1	510		
O=C(O)[C@@H](Cc1ccccc1)Oc1ccc(-c2ccc(-c3c(Cc4nccs4)sc4ccccc34)cc2)cc1	1160		
CCCCc1oc2ccccc2c1Cc1ccc2c(Br)c(OCC(=O)O)ccc2c1	1400		
CCCCc1oc2ccccc2c1Cc1ccc2c(Br)c(OC(Cc3ccccc3)C(=O)O)ccc2c1 (stereo not drawn)		26	
Oc1ccc(Cc2sc3ccccc3c2-c2ccc(-c3ccc(O)cc3)cc2)cc1	1080		

From ChEMBL document CHEMBL1132993, “Novel benzofuran and benzothiophene biphenyls as inhibitors of protein tyrosine phosphatase 1B with antihyperglycemic properties” (J Med Chem, 2000)
